Published values from different studies.
Each line is one published result; the experiments were not run side by side.
Target: Myosin light chain kinase, smooth muscle (MYLK, Homo sapiens, UniProt Q15746)

Cc1cnc(Nc2ccc(C(=O)N3CCC(N4CCCC4)CC3)cc2)nc1-c1cc2ccccc2s1
remaining binding (binding; competition with immobilised ligand; 1 µM): 15%

C[C@H]1CCN(c2nccc(-c3cnn4ncccc34)n2)C1
remaining binding (binding; 1 µM): 91%

C[C@@H](c1ccc(-n2cnc3c(N)ncnc32)cc1)N1CCc2nn(C)c(Cc3ccccc3)c2C1=O
remaining binding (binding; competition with immobilised ligand; 0.1 µM): 94%

C[C@@]1(Cc2ccc(C#N)cc2)C(=O)N(c2cc(Cl)cc(Cl)c2)c2ncc(C(=O)NC3(c4nc(C5CCC5)no4)CC3)n21
remaining binding (cell-free assay; competition with immobilised ligand; 1 µM): 100%

N[C@H]1CCN(c2nccc(-c3cnn4ncccc34)n2)C1
remaining binding (binding; 1 µM): 81%

CO[C@@H](C)c1c(Nc2ccc([C@H](N(C)C(=O)C3CCS(=O)(=O)CC3)C(F)(F)F)cc2)cnc2cc(Cl)nn12
remaining binding (cell-free assay; competition with immobilised ligand; 1 µM): 95%

O=C(c1ccc(Nc2nccc(-c3cc4ccccc4s3)n2)cc1)N1CCC(N2CCCC2)CC1
remaining binding (binding; competition with immobilised ligand; 1 µM): 61%

CN(C)c1nccc(-c2cnn3ncccc23)n1
remaining binding (binding; 1 µM): 63%

CS(=O)(=O)N1CCCC(NC(=O)[C@H](CCC2CCCCC2)NC(=O)c2ccc(CNC(=O)c3cnc4ccccn34)cc2)C1 (some centres unmarked)
remaining binding (cell-free assay; competition with immobilised ligand; 0.1 µM): 100%

COc1ncc2cc3ccccc3nc2c1C#N
remaining binding (binding; competition with immobilised ligand; 5 µM): 92%

O=C(O)[C@@H]1[C@@H](Cn2nnc3ccccc3c2=O)CC[C@H]1C(=O)c1ccc(OCCC2CCOCC2)cc1
remaining binding (cell-free assay; competition with immobilised ligand; 1 µM): 100%

c1cncc(-c2cccc(Nc3nccc(NC4CCCCC4)n3)c2)c1
remaining binding (binding; competition with immobilised ligand; 10 µM): 62%

COc1cnc(Nc2cccc(S(N)(=O)=O)c2)nc1N1CCN(c2ccccc2)C(=O)C1
remaining binding (binding; competition with immobilised ligand; 1 µM): 97%

CN(CCCC(F)(F)F)c1nccc(-c2cnn3ncccc23)n1
remaining binding (binding; 1 µM): 100%

O=C(c1ccc(Nc2ncc(Cl)c(-c3ccc(Cl)s3)n2)cc1)N1CCC(N2CCCC2)CC1
remaining binding (binding; competition with immobilised ligand; 1 µM): 66%

CC1CCCN1c1nccc(-c2cnn3ncccc23)n1 (centres unmarked)
remaining binding (binding; 1 µM): 97%

C[C@@H]1CN(c2cc(-c3nn(C)c4ccc(OC5(C)CC5)cc34)ncn2)C[C@H](C)O1
remaining binding (cell-free assay; competition with immobilised ligand; 1 µM): 64%

O=C(NCC1CCOCC1)c1n[nH]cc1NC(=O)c1c(F)cccc1F
remaining binding (binding; competition with immobilised ligand; 1 µM): 70%

COc1ccnn2ncc(-c3ccnc(N(C)C)n3)c12
remaining binding (binding; 1 µM): 100%

CCCCN(CCCC)C(=O)CN1C[C@H](c2cc(OC)c3c(c2)OCO3)[C@@H](C(=O)O)[C@@H]1CC(C)(C)CCC
remaining binding (cell-free assay; competition with immobilised ligand; 1 µM): 100%
